Experimental data as given in ChEMBL document CHEMBL1137737, “Synthesis, antimicrobial and cytotoxic activities of 1,3,4-oxadiazoles, 1,3,4-thiadiazoles and 1,2,4-triazoles” (Eur J Med Chem, 2009).
In brackets after ≈: the same amount, converted by molar mass.

Tests used:
Type in all cases: functional
[1] = system: Fusarium solani; experiment: Antifungal activity against Fusarium solani NCIM 1330 at 200 ug/disk after 48 hrs by agar disc-diffusion method; settings: NCIM 1330, 48 h, read-out: DIZ
In short: (§1)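 Sterile 6 mm filter-paper discs are soaked in compound solution in DMSO and placed on nutrient agar plates already inoculated with each organism. Plates are incubated at 37 °C. The diameter of the growth-inhibition zone is read after 24 h for bacteria and after 48 h for fungi.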

[2] = system: Bacillus subtilis; experiment: Antibacterial activity against Bacillus subtilis NCIM 2063 at 100 ug/disk after 24 hrs by agar disc-diffusion method; settings: NCIM 2063, 24 h, read-out: DIZ; in short: as §1
[3] = system: Bacillus subtilis; experiment: Antibacterial activity against Bacillus subtilis NCIM 2063 at 200 ug/disk after 24 hrs by agar disc-diffusion method; settings: NCIM 2063, 24 h, read-out: DIZ; in short: as §1
[4] = system: Staphylococcus aureus; experiment: Antibacterial activity against Staphylococcus aureus NCIM 5021 at 200 ug/disk after 24 hrs by agar disc-diffusion method; settings: NCIM 5021, 24 h, read-out: DIZ; in short: as §1
[5] = system: Klebsiella pneumoniae; experiment: Antibacterial activity against Klebsiella pneumoniae NCIM 2957 at 200 ug/disk after 24 hrs by agar disc-diffusion method; settings: NCIM 2957, 24 h, read-out: DIZ; in short: as §1
[6] = system: Curvularia lunata; experiment: Antifungal activity against Curvularia lunata NCIM 716 after 48 hrs by microdilution susceptibility method; settings: NCIM 716, 48 h
In short: (§2)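 This is a microdilution susceptibility test. Organism suspensions are inoculated into wells holding the dilution series, then incubated at 36 °C for 24 h (bacteria) or 48 h (fungi). MIC is the lowest concentration giving no turbidity, i.e. complete inhibition of visible growth.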

[7] = system: Curvularia lunata; experiment: Antifungal activity against Curvularia lunata NCIM 716 at 200 ug/disk after 48 hrs by agar disc-diffusion method; settings: NCIM 716, 48 h, read-out: DIZ; in short: as §1
[8] = system: Curvularia lunata; experiment: Antifungal activity against Curvularia lunata NCIM 716 at 100 ug/disk after 48 hrs by agar disc-diffusion method; settings: NCIM 716, 48 h, read-out: DIZ; in short: as §1
[9] = system: Proteus vulgaris; experiment: Antibacterial activity against Proteus vulgaris NCIM 2027 at 100 ug/disk after 24 hrs by agar disc-diffusion method; settings: NCIM 2027, 24 h, read-out: DIZ; in short: as §1
[10] = system: Staphylococcus aureus; experiment: Antibacterial activity against Staphylococcus aureus NCIM 5021 at 100 ug/disk after 24 hrs by agar disc-diffusion method; settings: NCIM 5021, 24 h, read-out: DIZ; in short: as §1
[11] = system: Aspergillus niger; experiment: Antifungal activity against Aspergillus niger NCIM 596 at 100 ug/disk after 48 hrs by agar disc-diffusion method; settings: NCIM 596, 48 h, read-out: DIZ; in short: as §1
[12] = system: Klebsiella pneumoniae; experiment: Antibacterial activity against Klebsiella pneumoniae NCIM 2957 at 100 ug/disk after 24 hrs by agar disc-diffusion method; settings: NCIM 2957, 24 h, read-out: DIZ; in short: as §1
[13] = system: Proteus vulgaris; experiment: Antibacterial activity against Proteus vulgaris NCIM 2027 at 200 ug/disk after 24 hrs by agar disc-diffusion method; settings: NCIM 2027, 24 h, read-out: DIZ; in short: as §1
[14] = system: Staphylococcus aureus; experiment: Antibacterial activity against Staphylococcus aureus NCIM 5021 after 24 hrs by microdilution susceptibility method; settings: NCIM 5021, 24 h; in short: as §2
[15] = system: Aspergillus niger; experiment: Antifungal activity against Aspergillus niger NCIM 596 at 200 ug/disk after 48 hrs by agar disc-diffusion method; settings: NCIM 596, 48 h, read-out: DIZ; in short: as §1
[16] = system: Fusarium solani; experiment: Antifungal activity against Fusarium solani NCIM 1330 at 100 ug/disk after 48 hrs by agar disc-diffusion method; settings: NCIM 1330, 48 h, read-out: DIZ; in short: as §1
[17] = system: Fusarium solani; experiment: Antifungal activity against Fusarium solani NCIM 1330 after 48 hrs by microdilution susceptibility method; settings: NCIM 1330, 48 h; in short: as §2
[18] = system: Aspergillus niger; experiment: Antifungal activity against Aspergillus niger NCIM 596 after 48 hrs by microdilution susceptibility method; settings: NCIM 596, 48 h; in short: as §2
[19] = system: Bacillus subtilis; experiment: Antibacterial activity against Bacillus subtilis NCIM 2063 after 24 hrs by microdilution susceptibility method; settings: NCIM 2063, 24 h; in short: as §2

Row | SMILES | zone of inhibition at 200 µg/disc [1] [mm] | zone of inhibition at 100 µg/disc [2] [mm] | zone of inhibition at 200 µg/disc [3] [mm] | zone of inhibition at 200 µg/disc [4] [mm] | zone of inhibition at 200 µg/disc [5] [mm] | MIC [6] [µg/mL] | zone of inhibition at 200 µg/disc [7] [mm] | zone of inhibition at 100 µg/disc [8] [mm] | zone of inhibition at 100 µg/disc [9] [mm] | zone of inhibition at 100 µg/disc [10] [mm] | zone of inhibition at 100 µg/disc [11] [mm] | zone of inhibition at 100 µg/disc [12] [mm] | zone of inhibition at 200 µg/disc [13] [mm] | MIC [14] [µg/mL] | zone of inhibition at 200 µg/disc [15] [mm] | zone of inhibition at 100 µg/disc [16] [mm] | MIC [17] [µg/mL] | MIC [18] [µg/mL] | MIC [19] [µg/mL]
1 | O=S(=O)(Cc1ccc(Cl)cc1)Cc1nnc(-c2ccccc2)o1 | 19 | 18 | 19 | 20 | 18 | 400 (≈ 1150 µM) | 22 | 19 | 15 | 18 | 17 | 16 | 17 | 400 (≈ 1150 µM) | 21 | 16 | 400 (≈ 1150 µM) |  | 
2 | O=S(=O)(Cc1ccccc1)Cc1nnc(-c2ccccc2)o1 | 20 | 14 | 17 | 18 | 18 |  | 22 | 18 | 12 | 16 | 16 | 15 | 15 | 400 (≈ 1270 µM) | 17 | 17 | 400 (≈ 1270 µM) |  | 
3 | CC(=O)N1CCN(c2ccc(OCC3COC(Cn4ccnc4)(c4ccc(Cl)cc4Cl)O3)cc2)CC1 (configuration not stated) [KETOCONAZOLE] | 42 |  |  |  |  | 6.25 (≈ 11.8 µM) | 44 | 41 |  |  | 36 |  |  |  | 39 | 38 | 12.5 (≈ 23.5 µM) | 6.25 (≈ 11.8 µM) | 
4 | O=S(=O)(Cc1nnc(-c2ccccc2Cl)o1)c1ccccc1 | 20 | 16 | 17 | 16 | 15 |  | 22 | 18 | 14 | 14 | 15 | 12 | 17 |  | 17 | 16 |  |  | 
5 | O=S(=O)(Cc1nnc(-c2ccccc2)s1)c1ccccc1 | 22 | 15 | 17 | 21 | 18 | 400 (≈ 1260 µM) | 19 | 16 | 18 | 19 | 15 | 16 | 20 | 400 (≈ 1260 µM) | 17 | 18 | 400 (≈ 1260 µM) |  | 400 (≈ 1260 µM)
6 | Nn1c(CS(=O)(=O)c2ccccc2)nnc1-c1ccccc1Cl | 25 | 19 | 22 | 20 | 20 | 200 (≈ 573 µM) | 25 | 22 | 16 | 17 | 18 | 17 | 18 | 400 (≈ 1150 µM) | 21 | 23 | 400 (≈ 1150 µM) |  | 200 (≈ 573 µM)
7 | O=S(=O)(Cc1nnc(-c2ccccc2)o1)c1ccc(Cl)cc1 | 20 | 15 | 17 | 18 | 16 |  | 17 | 15 | 12 | 15 | 16 | 14 | 15 |  | 19 | 16 | 400 (≈ 1190 µM) |  | 
8 | O=S(=O)(Cc1ccccc1)Cc1nnc(-c2ccccc2Cl)o1 | 19 | 15 | 18 | 20 | 16 | 400 (≈ 1150 µM) | 23 | 18 | 15 | 17 | 18 | 14 | 17 | 400 (≈ 1150 µM) | 21 | 17 | 400 (≈ 1150 µM) |  | 
9 | O=S(=O)(Cc1nnc(-c2ccccc2Cl)s1)c1ccccc1 | 22 | 15 | 18 | 23 | 21 | 400 (≈ 1140 µM) | 21 | 18 | 16 | 20 | 15 | 17 | 19 | 400 (≈ 1140 µM) | 18 | 19 | 400 (≈ 1140 µM) | 400 (≈ 1140 µM) | 400 (≈ 1140 µM)
10 | Nn1c(CS(=O)(=O)c2ccccc2)nnc1-c1ccccc1 | 25 | 14 | 17 | 18 | 18 | 400 (≈ 1270 µM) | 24 | 20 | 16 | 16 | 19 | 15 | 18 | 400 (≈ 1270 µM) | 22 | 22 | 400 (≈ 1270 µM) |  | 400 (≈ 1270 µM)
11 | O=S(=O)(Cc1nnc(-c2ccccc2)s1)c1ccc(Cl)cc1 | 21 | 18 | 23 | 23 | 17 | 400 (≈ 1140 µM) | 21 | 19 | 16 | 20 | 16 | 15 | 19 | 400 (≈ 1140 µM) | 19 | 18 | 400 (≈ 1140 µM) | 400 (≈ 1140 µM) | 400 (≈ 1140 µM)
12 | O=S(=O)(Cc1nnc(-c2ccccc2Cl)o1)c1ccc(Cl)cc1 | 19 | 16 | 17 | 18 | 17 | 400 (≈ 1080 µM) | 19 | 17 | 16 | 15 | 15 | 14 | 19 | 400 (≈ 1080 µM) | 16 | 16 | 400 (≈ 1080 µM) |  | 400 (≈ 1080 µM)
13 | O=S(=O)(Cc1nnc(-c2ccccc2)o1)c1ccccc1 | 18 | 11 | 13 | 15 | 18 |  | 19 | 15 | 14 | 12 | 14 | 16 | 17 |  | 17 | 15 |  |  | 
